Test results taken from ChEMBL document CHEMBL1132709, “Novel cyclopropapyrroloindole derivative (AT-3510) bearing methoxycarbonyl and trifluoromethyl groups” (J Med Chem, 1999).
In brackets after ≈: the same amount, converted by molar mass.

Legend:
Mus musculus [1] = experiment: In vivo antitumor activity (1 mg/Kg) is the measure of tumor growth inhibition of colon 26 murine […] cells.; format: functional
How it was run: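 Colon 26 cells (10^6/mouse) inoculated sc into male CDF1 mice on day 0; drug given iv on day 7. Read-out is percentage tumor growth inhibition versus the untreated group.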

HeLa = experiment: Concentration required to inhibit the growth of HeLaS3 human uterine cervix carcinoma cells by 50%; format: functional, cell-based
Mus musculus [2] = experiment: In vivo antitumor activity (0.584 mg/kg) is the measure of tumor growth inhibition of human tumor xenograft WiDr (colon) implanted sc in mice.; format: functional
How it was run: (§1)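 Tumor fragments (2–3 mm3) implanted sc into female BALB/cA Jcl-nu mice on day 0. A single iv dose was given once tumor volume reached about 100 mm3. Read-out is percentage of maximum tumor growth inhibition versus the untreated group.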

Mus musculus [3] = experiment: In vivo antitumor activity (0.584 mg/kg) is the measure of tumor growth inhibition of human tumor xenograft HCT116 (colon) implanted sc in mice.; format: functional; how it was run: as §1
Mus musculus [4] = experiment: In vivo antitumor activity (0.584 mg/kg) is the measure of tumor growth inhibition of human tumor xenograft NUGC-3 (stomach) implanted sc in mice.; format: functional; how it was run: as §1
Mus musculus [5] = experiment: In vivo antitumor activity (0.584 mg/kg) is the measure of tumor growth inhibition of human tumor xenograft DLD-1 (colon) implanted sc in mice.; format: functional; how it was run: as §1
Mus musculus [6] = experiment: In vivo antitumor activity (0.716 mg/kg) is the measure of tumor growth inhibition of human tumor xenograft NUGC-3 (stomach) implanted sc in mice.; format: functional; how it was run: as §1
Mus musculus [7] = experiment: In vivo antitumor activity (1 mg/kg) is the measure of tumor growth inhibition of human tumor xenograft DLD-1 (colon) implanted sc in mice.; format: functional; how it was run: as §1
Mus musculus [8] = experiment: In vivo antitumor activity (1 mg/kg) is the measure of tumor growth inhibition of human tumor xenograft HCT116 (colon) implanted sc in mice.; format: functional; how it was run: as §1
Mus musculus [9] = experiment: In vivo antitumor activity (1 mg/kg) is the measure of tumor growth inhibition of human tumor xenograft WiDr (colon) implanted sc in mice.; format: functional; how it was run: as §1
[10] = Ratio between max dose within 10% body weight loss and tumor growth inhibition; format: functional
How it was run: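 Ratio of maximum dose within 10% body weight loss to the dose giving 50% tumor growth inhibition, in sc Colon 26-bearing mice dosed iv.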

Mus musculus [11] = experiment: In vivo antitumor activity (0.800 mg/kg) is the measure of tumor growth inhibition of human tumor xenograft NUGC-3 (stomach) implanted sc in mice.; format: functional
How it was run: (§2)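 Tumor fragments (2–3 mm3) implanted sc into female BALB/cA Jcl-nu mice on day 0; single iv dose given once tumor volume reached about 100 mm3. Read-out is maximum tumor growth inhibition, as percentage versus untreated group.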

Mus musculus [12] = experiment: In vivo antitumor activity (0.845 mg/kg) is the measure of tumor growth inhibition of human tumor xenograft DLD-1 (colon) implanted sc in mice.; format: functional; how it was run: as §2
Mus musculus [13] = experiment: In vivo antitumor activity (0.845 mg/kg) is the measure of tumor growth inhibition of human tumor xenograft HCT116 (colon) implanted sc in mice.; format: functional; how it was run: as §2
Mus musculus [14] = experiment: In vivo antitumor activity is the measure of tumor growth inhibition of Colon 26 murine […] cells.; format: functional
How it was run: (§3)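 Colon 26 cells (10^6/mouse) inoculated sc into male CDF1 mice on day 0; single iv dose on day 7. Tumor growth inhibition expressed as percentage versus untreated group.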

Mus musculus [15] = experiment: In vivo concentration required to inhibit the Colon 26 murine […] cell growth by 50%; format: functional
Mus musculus [16] = experiment: In vivo antitumor activity (0.0884 mg/Kg) is the measure of tumor growth inhibition of colon 26 murine […] cells.; format: functional; how it was run: as §3
Mus musculus [17] = experiment: In vivo concentration required to inhibit the colon 26 murine […] cell growth by 50%; format: functional
Mus musculus [18] = experiment: In vivo antitumor activity (3.13 mg/kg) is the measure of tumor growth inhibition of human tumor xenograft DLD-1 (colon) implanted sc in mice.; format: functional; how it was run: as §2
Mus musculus [19] = experiment: In vivo antitumor activity (3.13 mg/kg) is the measure of tumor growth inhibition of human tumor xenograft HCT116 (colon) implanted sc in mice.; format: functional; how it was run: as §2
Mus musculus [20] = experiment: In vivo antitumor activity (3.13 mg/kg) is the measure of tumor growth inhibition of human tumor xenograft NUGC-3 (stomach) implanted sc in mice.; format: functional; how it was run: as §2
Mus musculus [21] = experiment: In vivo antitumor activity (3.13 mg/kg) is the measure of tumor growth inhibition of human tumor xenograft WiDr (colon) implanted sc in mice.; format: functional; how it was run: as §2
Mus musculus [22] = experiment: In vivo antitumor activity (0.125 mg/Kg) is the measure of increase in life span of mice bearing P388 murine leukemia cells; format: functional
Mus musculus [23] = experiment: In vivo antitumor activity (0.125 mg/Kg) is the measure of tumor growth inhibition in mice bearing S180 murine sarcoma cells; format: functional, CCRF S-180
P338 = experiment: In vitro concentration required to inhibit the growth of […] murine leukemia cells by 50%; format: functional, cell-based; conditions: Mus musculus

Structure (SMILES): COC(=O)c1c(C(F)(F)F)[nH]c2c(O)cc3c(c12)[C@H](CCl)CN3C(=O)c1cc2cc(-c3cc4ccccc4o3)ccc2[nH]1 (racemic)
- TGI (Mus musculus [1]): 84%
- IC50 (HeLa): 3.6 ng/mL (≈ 5.92 nM)

Structure (SMILES): CCN(CC)c1ccc2cc(C(=O)Nc3ccc4[nH]c(C(=O)N5C[C@@H](CCl)c6c5cc(OC(=O)Nc5ccccc5)c5[nH]cc(C)c65)cc4c3)oc2c1 [CARZELESIN]
- TGI (Mus musculus [2]): 56%
- TGI (Mus musculus [3]): 82%
- TGI (Mus musculus [4]): 98%
- TGI (Mus musculus [5]): 79%

Structure (SMILES): COC(=O)c1c(C)[nH]c2c(OC(=O)N3CCN(C)CC3)cc3c(c12)[C@H](CBr)CN3C(=O)c1cc2cc(OC)c(OC)c(OC)c2[nH]1 [PIBROZELESIN]
- TGI (Mus musculus [6]): 91%
- TGI (Mus musculus [7]): 65%
- TGI (Mus musculus [8]): 73%
- TGI (Mus musculus [9]): 59%
- Ratio [10]: 3.4

Structure (SMILES): COC(=O)c1c(C(F)(F)F)[nH]c2c(OC(=O)N3CCN(C)CC3)cc3c(c12)[C@H](CCl)CN3C(=O)c1cc2cc(NC(=O)c3cc4ccccc4cn3)ccc2[nH]1
- TGI (Mus musculus [11]): 97%
- TGI (Mus musculus [12]): 76%
- TGI (Mus musculus [13]): 77%
- TGI (Mus musculus [14]): 93%
- TGI50 (Mus musculus [15]): 0.082 mg/kg
- Ratio [10]: 6.1

Structure (SMILES): Cc1c[nH]c2c1[C@@]13C[C@@H]1CN(C(=O)c1cc4cc(NC(=O)c5cc6ccccc6o5)ccc4[nH]1)C3=CC2=O [ADOZELESIN]
- TGI (Mus musculus [16]): 79%
- TGI50 (Mus musculus [17]): 0.0444 mg/kg
- Ratio [10]: 2
- IC50 (HeLa): 0.0364 ng/mL (≈ 0.0724 nM)

Structure (SMILES): COC(=O)c1c(C(F)(F)F)[nH]c2c(OC(=O)N3CCN(C)CC3)cc3c(c12)[C@H](CCl)CN3C(=O)c1cc2cc(NC(=O)c3cc4cccc(OC)c4o3)ccc2[nH]1
- TGI (Mus musculus [18]): 83%
- TGI (Mus musculus [19]): 90%
- TGI (Mus musculus [20]): 100%
- TGI (Mus musculus [21]): 86%
- TGI (Mus musculus [14]): 95%
- TGI50 (Mus musculus [15]): 0.265 mg/kg
- Ratio [10]: 7.6

Structure (SMILES): Cc1c[nH]c2c1[C@@]13C[C@@H]1CN(C(=O)c1cc4cc(NC(=O)c5cc6ccccc6[nH]5)ccc4[nH]1)C3=CC2=O (racemic)
- ILS (Mus musculus [22]): 210%
- TGI (Mus musculus [23]): 86%
- IC50 (P338): 0.028 ng/mL (≈ 0.0558 nM)
